≈ marks a conversion by molar mass, not a printed value.
Experiments:
[1] = test system: Candida albicans; assay: Antifungal activity against 48 hrs cultures of 10^8 cells/ml Candida albicans ATCC 90028 biofilms by XTT reduction assay; conditions: ATCC 90028, 48 h
[2] = test system: Candida albicans; assay: Antifungal activity against 24 hrs cultures of 10^7 cells/ml Candida albicans ATCC 90028 biofilms by XTT reduction assay; format: functional; conditions: ATCC 90028, 24 h
Outline: (§1)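 Washed late-exponential cells at 1 × 10^7 cells/ml in YNB + 100 mM glucose were adhered 1.5 h at 37°C with shaking at 75 rpm, washed, then grown 24 or 48 h at 37°C, 75 rpm. Biofilms were washed and exposed 24 or 48 h at 37°C to twofold dilutions in RPMI + 2% glucose. Read by XTT at A490. MIC50 is 50% reduction vs drug-free control. Three experiments, four replicates.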

[3] = test system: Candida albicans; assay: Antifungal activity against 24 hrs cultures of 10^7 cells/ml Candida albicans ATCC 90028 biofilms by XTT reduction method; format: functional; conditions: ATCC 90028, 24 h
Outline: as §1

[4] = test system: Candida albicans; assay: Antifungal activity against 48 hrs cultures of 10^7 cells/ml biofilm-derived Candida albicans BF-1 planktonic cells hrs by XTT reduction method; format: functional; conditions: BF-1, 48 h
Outline: (§2)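 Biofilms grown from 1 × 10^7 cells/ml (YNB + 100 mM glucose, 1.5 h adherence, 37°C, 75 rpm) for 24 or 48 h, washed, scraped and moved to wells of serially double-diluted drugs. Incubated with drug 24 or 48 h, then XTT–menadione read at 490 nm. MIC50 = 50% reduction versus drug-free control.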

[5] = test system: Candida albicans; assay: Antifungal activity against 10^8 cells/ml Candida albicans SC5314 planktonic cells by XTT reduction assay; format: functional
Outline: (§3)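 High-density planktonic suspensions (10^7 or 10^8 cells/ml) added to serially double-diluted drugs as in the NCCLS setup, run in parallel in RPMI 1640 + 2% glucose and YNB + 100 mM glucose. Viability read by XTT (1 mg/ml) with menadione (0.4 mM stock, 5:1), 3 h dark at 37°C, A490 minus blank wells. MIC50 = lowest concentration giving 50% reduction versus drug-free control.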

[6] = test system: Candida albicans; assay: Antifungal activity against 24 hrs cultures of 10^7 cells/ml Candida albicans BF-1 planktonic cells by XTT reduction method; format: functional; conditions: BF-1, 24 h
Outline: (§4)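 Age-matched planktonic cultures were grown from the same 1 × 10^7 cells/ml YNB + 100 mM glucose suspension under the biofilm conditions for 24 or 48 h. They were tested against twofold drug dilutions by XTT reduction (3 h at 37°C in the dark, A490 minus blank). MIC50 is 50% reduction vs drug-free control.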

[7] = test system: Candida albicans; assay: Antifungal activity against 24 hrs cultures of 10^7 cells/ml biofilm-derived Candida albicans ATCC 90028 planktonic cells hrs by XTT reduction method; format: functional; conditions: ATCC 90028, 24 h
Outline: as §2

[8] = test system: Candida albicans; assay: Antifungal activity against 10^3 cells/ml Candida albicans ATCC 90028 by NCCLS method; format: functional
Outline: (§5)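 Planktonic broth microdilution per NCCLS (CLSI): inoculum from 24-h SDA cultures adjusted to 0.5 McFarland at 520 nm, diluted in RPMI 1640 to about 0.5 × 10^3 to 2.5 × 10^3 cells/ml. Cells exposed to twofold drug dilutions, incubated 35°C for 48 h, then MIC read. Three separate occasions.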

[9] = test system: Candida albicans; assay: Antifungal activity against 24 hrs cultures of 10^7 cells/ml biofilm-derived Candida albicans BF-1 planktonic cells hrs by XTT reduction method; format: functional; conditions: BF-1, 24 h
Outline: (§6)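 Biofilms grown 24 or 48 h from 1 × 10^7 cells/ml were washed, scraped and transferred into plates of twofold serially diluted drugs. They were incubated 24 or 48 h. MIC was read by XTT reduction (3 h at 37°C in the dark, A490 minus blank) as 50% reduction vs drug-free control.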

[10] = test system: Candida albicans; assay: Antifungal activity against 24 hrs cultures of 10^7 cells/ml Candida albicans ATCC 90028 planktonic cells by XTT reduction method; format: functional; conditions: ATCC 90028, 24 h
Outline: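 Standard 1 × 10^7 cells/ml suspension in YNB + 100 mM glucose propagated planktonically 24 h alongside age-matched biofilms, then exposed to twofold drug dilutions. Metabolic activity read by XTT–menadione reduction, 3 h dark, 37°C, A490 background-subtracted. MIC50 is the 50% reduction point versus drug-free control.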

[11] = test system: Candida albicans; assay: Antifungal activity against 10^3 cells/ml Candida albicans SC5314 by NCCLS method; format: functional
Outline: as §5

[12] = test system: Candida albicans; assay: Antifungal activity against 48 hrs cultures of 10^7 cells/ml Candida albicans BF-1 planktonic cells by XTT reduction method; format: functional; conditions: BF-1, 48 h
Outline: as §4

[13] = test system: Candida albicans; assay: Antifungal activity against 24 hrs cultures of 10^7 cells/ml Candida albicans SC5314 biofilms by XTT reduction assay; format: functional; conditions: SC5314, 24 h
Outline: as §1

[14] = test system: Candida albicans; assay: Antifungal activity against 10^5 cells/ml wild-type Candida albicans BF-1 by EUCAST method; format: functional
Outline: (§7)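 EUCAST AFST planktonic broth microdilution: RPMI 1640 plus 2% glucose, inoculum 0.5 × 10^5 to 2.5 × 10^5 cells/ml, twofold drug dilutions. Performed on three different occasions.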

[15] = test system: Candida albicans; assay: Antifungal activity against 10^5 cells/ml Candida albicans ATCC 90028 by EUCAST method; format: functional
Outline: as §7

[16] = test system: Candida albicans; assay: Antifungal activity against 10^8 cells/ml Candida albicans ATCC 90028 planktonic cells by XTT reduction assay; format: functional
Outline: as §3

[17] = test system: Candida albicans; assay: Antifungal activity against 48 hrs cultures of 10^7 cells/ml biofilm-derived Candida albicans ATCC 90028 planktonic cells hrs by XTT reduction method; format: functional; conditions: ATCC 90028, 48 h
Outline: as §6

[18] = test system: Candida albicans; assay: Antifungal activity against 10^3 cells/ml wild-type Candida albicans BF-1 by NCCLS method; format: functional
Outline: as §5

[19] = test system: Candida albicans; assay: Antifungal activity against 48 hrs cultures of 10^8 cells/ml wild-type Candida albicans BF-1 biofilms by XTT reduction assay; conditions: BF-1, 48 h
[20] = test system: Candida albicans; assay: Antifungal activity against 24 hrs cultures of 10^7 cells/ml wild-type Candida albicans BF-1 biofilms by XTT reduction assay; format: functional; conditions: BF-1, 24 h
Outline: as §1

[21] = test system: Candida albicans; assay: Antifungal activity against 10^7 cells/ml wild-type Candida albicans BF-1 planktonic cells by XTT reduction assay; format: functional
Outline: as §3

[22] = test system: Candida albicans; assay: Antifungal activity against 48 hrs cultures of 10^7 cells/ml Candida albicans ATCC 90028 biofilms by XTT reduction method; format: functional; conditions: ATCC 90028, 48 h
Outline: as §1

[23] = test system: Candida albicans; assay: Antifungal activity against 24 hrs cultures of 10^7 cells/ml Candida albicans BF-1 biofilms by XTT reduction method; format: functional; conditions: BF-1, 24 h
Outline: as §1

[24] = test system: Candida albicans; assay: Antifungal activity against 48 hrs cultures of 10^7 cells/ml Candida albicans BF-1 biofilms by XTT reduction method; format: functional; conditions: BF-1, 48 h
Outline: as §1

[25] = test system: Candida albicans; assay: Antifungal activity against 48 hrs cultures of 10^7 cells/ml Candida albicans ATCC 90028 planktonic cells by XTT reduction method; format: functional; conditions: ATCC 90028, 48 h
Outline: as §4

[26] = test system: Candida albicans; assay: Antifungal activity against 10^7 cells/ml Candida albicans ATCC 90028 planktonic cells by XTT reduction assay; format: functional
Outline: as §3

[27] = test system: Candida albicans; assay: Antifungal activity against 10^8 cells/ml wild-type Candida albicans BF-1 planktonic cells by XTT reduction assay; format: functional
Outline: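 Planktonic suspensions at 1 × 10^8 cells/ml added to twofold serial drug dilutions in 96-well plates (NCCLS format). Run in parallel in RPMI 1640 + 2% glucose and YNB + 100 mM glucose. Readout by XTT reduction: XTT–menadione in PBS, 3 h at 37°C in the dark, A490 minus blank. MIC50 is 50% reduction vs drug-free control.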

Row | SMILES | MIC [1] | MIC [2] | MIC [3] | MIC [4] | MIC [5] | MIC [6] | MIC [7] | MIC [8] | MIC [9] | MIC [10] | MIC [11] | MIC [12] | MIC [13] | MIC [14] | MIC [15] | MIC [16] | MIC [17] | MIC [18] | MIC [19] | MIC [20] | also measured
1 | C[C@@H]1[C@H](O)[C@@H](C)/C=C/C=C/C=C/C=C/C=C/C=C/C=C/[C@H](O[C@@H]2O[C@H](C)[C@@H](O)[C@H](N)[C@@H]2O)C[C@@H]2O[C@](O)(C[C@@H](O)C[C@@H](O)[C@H](O)CC[C@@H](O)C[C@@H](O)CC(=O)O[C@H]1C)C[C@H](O)[C@H]2C(=O)O [AMPHOTERICIN B] | 15 µg/mL (≈ 16.2 µM) | 15 µg/mL (≈ 16.2 µM) | 16 µg/mL (≈ 17.3 µM) | 3.75 µg/mL (≈ 4.06 µM) | 0.46 µg/mL (≈ 0.498 µM) | 0.93 µg/mL (≈ 1.01 µM) | 0.46 µg/mL (≈ 0.498 µM) | 0.23 µg/mL (≈ 0.249 µM) | 1.87 µg/mL (≈ 2.02 µM) | 0.46 µg/mL (≈ 0.498 µM) | 0.23 µg/mL (≈ 0.249 µM) | 0.93 µg/mL (≈ 1.01 µM) | 32 µg/mL (≈ 34.6 µM) | 0.23 µg/mL (≈ 0.249 µM) | 0.23 µg/mL (≈ 0.249 µM) | 0.46 µg/mL (≈ 0.498 µM) | 1.87 µg/mL (≈ 2.02 µM) | 0.23 µg/mL (≈ 0.249 µM) | 30 µg/mL (≈ 32.5 µM) | 30 µg/mL (≈ 32.5 µM) | MIC [21]: 0.46 µg/mL (≈ 0.498 µM); MIC [22]: 16 µg/mL (≈ 17.3 µM); MIC [23]: 32 µg/mL (≈ 34.6 µM); MIC [24]: 32 µg/mL (≈ 34.6 µM); MIC [25]: 0.46 µg/mL (≈ 0.498 µM); MIC [26]: 0.23 µg/mL (≈ 0.249 µM); MIC [27]: 0.93 µg/mL (≈ 1.01 µM)
2 | CC[C@H](C)C[C@H](C)CCCCCCCCC(=O)N[C@H]1C[C@@H](O)[C@@H](NCCN)NC(=O)[C@@H]2[C@@H](O)CCN2C(=O)[C@H]([C@H](O)CCN)NC(=O)[C@H]([C@H](O)[C@@H](O)c2ccc(O)cc2)NC(=O)[C@@H]2C[C@@H](O)CN2C(=O)[C@H]([C@@H](C)O)NC1=O [CASPOFUNGIN] | 100 µg/mL (≈ 91.5 µM) | 100 µg/mL (≈ 91.5 µM) | 100 µg/mL (≈ 91.5 µM) | 0.2 µg/mL (≈ 0.183 µM) | 0.2 µg/mL (≈ 0.183 µM) | 0.4 µg/mL (≈ 0.366 µM) | 0.2 µg/mL (≈ 0.183 µM) | 0.2 µg/mL (≈ 0.183 µM) | 0.4 µg/mL (≈ 0.366 µM) | 0.2 µg/mL (≈ 0.183 µM) | 0.2 µg/mL (≈ 0.183 µM) | 0.4 µg/mL (≈ 0.366 µM) | > 100 µg/mL | 0.2 µg/mL (≈ 0.183 µM) | 0.2 µg/mL (≈ 0.183 µM) | 0.2 µg/mL (≈ 0.183 µM) | 0.4 µg/mL (≈ 0.366 µM) | 0.2 µg/mL (≈ 0.183 µM) | > 100 µg/mL | > 100 µg/mL | MIC [21]: 0.2 µg/mL (≈ 0.183 µM); MIC [22]: 100 µg/mL (≈ 91.5 µM); MIC [23]: > 100 µg/mL; MIC [24]: > 100 µg/mL; MIC [25]: 0.4 µg/mL (≈ 0.366 µM); MIC [26]: 0.2 µg/mL (≈ 0.183 µM); MIC [27]: 0.4 µg/mL (≈ 0.366 µM)
